Our source for the folding enthalpy and Tm values is the array DNA melting data of Ke et al. (doi:10.1101/2024.01.08.574731).

The nature of data set [1]: folding enthalpy; higher = less favourable; fluorescence melt of hairpins on a sequencing array, two-state fit. The settings on record: sodium 0.088 M. Summed up:
(§1)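 With Cy3 and quencher oligos annealed, library hairpins on a sequenced MiSeq flow cell were imaged for Cy3 fluorescence in 50 mM Na-HEPES pH 8.0, 25 mM NaCl, in 2.5 °C steps up to 60 °C. Melting temperature and folding enthalpy were derived from bootstrapped two-state fits of signals normalised to pre-quench Cy3 and to control constructs. Four replicates were combined by inverse variance, with fitted temperatures raised by 9.35 °C to match UV melts.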

The nature of data set [2]: melting temperature; fluorescence melt of hairpins on a sequencing array, two-state fit, raised by 9.35 °C to match UV melts. The settings on record: sodium 0.088 M. A digest of the protocol:
as §1

As to GAGACCCGAAAGGGACTC (((.(((....))).))), the folding enthalpy in data set [1] was -136 kJ/mol. Besides, the Tm in data set [2] stood at 57.6 °C.
The corresponding values for GAGACCGAAAGGTCCTC ((((((....))).))) are -43.4 kJ/mol and 53.6 °C.
The corresponding values for GAGACCGAAAGGTGACTC ((((((....)))..))) are -57.8 kJ/mol and 35.6 °C.
GAGACCGGAAACGGCCTC (((.(((....))).))): in data set [1], the folding enthalpy was -117 kJ/mol. Moreover, the Tm in data set [2] was 50.8 °C.
The corresponding values for GAGACCGGAAACGGTCCC (.(((((....))))).) are -42.6 kJ/mol and 46.9 °C.
Consider GAGACCGGAAACGGTTTC ((.((((....)))).)), for which the folding enthalpy in data set [1] was -94.2 kJ/mol. The Tm in data set [2] stood at 49.5 °C.
For the sequence GAGACGGGAAACCGCCTC (((.(((....))).))), the folding enthalpy in data set [1] is -141 kJ/mol. Also, the Tm in data set [2] amounted to 49.1 °C.
As for GAGAGAGGAAACCCTCTC (((((.(....).))))), the folding enthalpy in data set [1] is -84.4 kJ/mol. The Tm in data set [2] was 42.5 °C.
Regarding GAGAGAGGAAACTCTCCC (.(((((....))))).), the folding enthalpy in data set [1] was -71 kJ/mol. Moreover, the Tm in data set [2] worked out at 37 °C.
The corresponding values for GAGAGCGAAAGCTAACTC ((((((....)))..))) are -53.1 kJ/mol and 33 °C.
The corresponding values for GAGAGCGAAAGCTCACTC ((((((....)))..))) are -50 kJ/mol and 55.5 °C.
For the sequence GAGAGCGAAAGCTCGCTC ((((((....)))..))), the folding enthalpy in data set [1] is -54.5 kJ/mol. Also, the Tm in data set [2] was 66.9 °C.
With GAGAGCGAAAGCTGACTC ((((((....)))..))), the folding enthalpy in data set [1] was -55.6 kJ/mol. Besides, the Tm in data set [2] amounted to 32.3 °C.
The corresponding values for GAGAGCGAAAGCTGCCTC ((((((....)))..))) are -46.4 kJ/mol and 27.4 °C.
GAGAGCGAAAGCTGGCTC ((((((....)))..))): the folding enthalpy in data set [1] was -56.5 kJ/mol. Further, in data set [2], the Tm was determined as 37.2 °C.
The corresponding values for GAGAGCGAAAGCTTCTC ((((((....))).))) are -91.5 kJ/mol and 48 °C.
For GAGAGCGCGAAAGCGCTC (((..(((....)))))), the folding enthalpy in data set [1] is -26.8 kJ/mol. The Tm in data set [2] was determined as 63.2 °C.
For GAGAGGCCGAAAGGCCTC (((..(((....)))))), in data set [1], the folding enthalpy was -31.3 kJ/mol. In addition, the Tm in data set [2] came to 65.9 °C.
The corresponding values for GAGAGGCGAAAGCCCCTC (((.(((....))).))) are -72.3 kJ/mol and 51.7 °C.
The corresponding values for GAGAGGGAAACCTCTC ((((((....)))))) are -151 kJ/mol and 55.3 °C.
For GAGAGTACGAAAGTACTC (((..(((....)))))), in data set [1], the folding enthalpy was -49.1 kJ/mol. Further, in data set [2], the Tm amounted to 55.2 °C.
The corresponding values for GAGAGTGGAAACACTCCC (.(((((....))))).) are -57.4 kJ/mol and 38.1 °C.
The corresponding values for GAGATAGAAATATCTC ((((((....)))))) are -113 kJ/mol and 39 °C.
With GAGATAGCGAAAGCTCTC (((..(((....)))))), the folding enthalpy in data set [1] was -66.6 kJ/mol. Besides, in data set [2], the Tm was found to be 40 °C.
The corresponding values for GAGATAGGAAACTATCCC (.(((((....))))).) are -68.8 kJ/mol and 30.1 °C.
The corresponding values for GAGATCCCGAAAGGGCTC (((..(((....)))))) are -50.3 kJ/mol and 34.9 °C.
The corresponding values for GAGATCCGAAAGGAGCTC (((.(((....))).))) are -188 kJ/mol and 60.8 °C.
For the sequence GAGATCGGAAACGATCTC (((((((....))))))), the folding enthalpy in data set [1] was -180 kJ/mol. Besides, the Tm in data set [2] is 66.8 °C.
Take GAGATGCGAAAGCAGCTC (((.(((....))).))): the folding enthalpy in data set [1] is -145 kJ/mol. Besides, in data set [2], the Tm was found to be 69.1 °C.
For GAGATGGCGAAAGCCCTC (((..(((....)))))), the folding enthalpy in data set [1] was -42.9 kJ/mol. Moreover, in data set [2], the Tm amounted to 32.8 °C.
For the sequence GAGATTGGAAACGATCTC (((((.(....).))))), the folding enthalpy in data set [1] is -151 kJ/mol. In addition, the Tm in data set [2] came to 44.2 °C.
As for GAGCAACGAAAGTTCCTC (((.(((....))).))), in data set [1], the folding enthalpy was -57 kJ/mol. In data set [2], the Tm stood at 32.3 °C.
With GAGCAACGAAAGTTTCTC (((.(((....))).))), the folding enthalpy in data set [1] was -110 kJ/mol. In addition, in data set [2], the Tm came out at 37 °C.
The corresponding values for GAGCACACGAAAGTGCTC (((..(((....)))))) are -140 kJ/mol and 57.8 °C.
For the sequence GAGCACCGAAAGGTCCTC (((.(((....))).))), the folding enthalpy in data set [1] is -92.9 kJ/mol. Moreover, the Tm in data set [2] amounted to 40.8 °C.
For GAGCACCGAAAGGTCTC (((.(((....)))))), in data set [1], the folding enthalpy is -101 kJ/mol. Moreover, in data set [2], the Tm stood at 47.6 °C.
The corresponding values for GAGCACGAAAGTGAGCTC ((((((....)))..))) are -106 kJ/mol and 49.6 °C.
As to GAGCACGAAAGTGTACTC ((((((....)))..))), the folding enthalpy in data set [1] was -64.3 kJ/mol. In data set [2], the Tm stood at 37.5 °C.
As for GAGCACGAAAGTGTGCTC ((((((....)))..))), the folding enthalpy in data set [1] was -130 kJ/mol. Besides, the Tm in data set [2] came out at 58.6 °C.
The corresponding values for GAGCACGGAAACGTACTC (((.(((....))).))) are -138 kJ/mol and 45.4 °C.
The corresponding values for GAGCAGCGAAAGCTCCTC (((.(((....))).))) are -63.8 kJ/mol and 37.5 °C.
The corresponding values for GAGCAGCGAAAGCTCTC (((.(((....)))))) are -73.7 kJ/mol and 47.4 °C.
With GAGCATGAAAATGCTC ((((((....)))))), the folding enthalpy in data set [1] is -138 kJ/mol. Moreover, the Tm in data set [2] stood at 63.2 °C.
The corresponding values for GAGCATGCGAAAGCACTC (((..(((....)))))) are -37.4 kJ/mol and 27 °C.
The corresponding values for GAGCCACCGAAAGGTCTC (((..(((....)))))) are -51 kJ/mol and 29.7 °C.
The corresponding values for GAGCCAGGAAACTGACTC (((.(((....))).))) are -154 kJ/mol and 44 °C.
For the sequence GAGCCCGAAAGGGCCTC ((((((....))).))), in data set [1], the folding enthalpy was -36.5 kJ/mol. The Tm in data set [2] was 58.9 °C.
In the case of GAGCCCGAAAGGGTTCTC ((((((....)))..))), the folding enthalpy in data set [1] was -83.1 kJ/mol. Also, the Tm in data set [2] was 66.9 °C.
The corresponding values for GAGCCCGGAAACAGGCCC (.(((.(....).))).) are -35.4 kJ/mol and 27.1 °C.
The corresponding values for GAGCCCGGAAACGGACTC (((.(((....))).))) are -139 kJ/mol and 52.4 °C.
GAGCCGCCGAAAGGCCTC (((..(((....)))))): the folding enthalpy in data set [1] was -37.4 kJ/mol. Besides, in data set [2], the Tm was 33.1 °C.
The corresponding values for GAGCCGCGAAAGCGCCTC (((.(((....))).))) are -67 kJ/mol and 46.4 °C.
The corresponding values for GAGCCGCGAAAGCGCTC (((.(((....)))))) are -70 kJ/mol and 58.9 °C.
Take GAGCCGCGAAAGCGTCTC (((.(((....))).))): the folding enthalpy in data set [1] is -93.7 kJ/mol. Further, the Tm in data set [2] came to 54.3 °C.
For the sequence GAGCCGGGAAACCAGCTC ((((.((....)).)))), in data set [1], the folding enthalpy was -158 kJ/mol. Also, the Tm in data set [2] amounted to 48 °C.
The corresponding values for GAGCCTGGAAACAAGCTC ((((.((....)).)))) are -124 kJ/mol and 38.6 °C.
The corresponding values for GAGCCTGGAAACAGGCCC (.(((((....))))).) are -45.5 kJ/mol and 47.8 °C.
The corresponding values for GAGCGACGAAAGTCTCTC (((.(((....))).))) are -124 kJ/mol and 46 °C.
For GAGCGAGGAAACCCGCTC (((((.(....).))))), in data set [1], the folding enthalpy was -136 kJ/mol. Further, in data set [2], the Tm was 54.7 °C.
As for GAGCGCCCGAAAGGGCTC (((..(((....)))))), the folding enthalpy in data set [1] was -28 kJ/mol. Besides, the Tm in data set [2] was 29.4 °C.
For GAGCGCCGAAAGGCACTC (((.(((....))).))), the folding enthalpy in data set [1] was -84.7 kJ/mol. Moreover, the Tm in data set [2] is 56.4 °C.
GAGCGCCGAAAGGCCTC (((.(((....)))))): the folding enthalpy in data set [1] is -61.1 kJ/mol. In addition, the Tm in data set [2] is 59.8 °C.
With GAGCGCGAAAGCGAGCTC ((((((....)))..))), the folding enthalpy in data set [1] was -87.4 kJ/mol. For the same sequence, the Tm in data set [2] was determined as 58.3 °C.
Take GAGCGCGAAAGCGGACTC ((((((....)))..))): the folding enthalpy in data set [1] was -57.2 kJ/mol. For the same sequence, the Tm in data set [2] amounted to 52.3 °C.
The corresponding values for GAGCGCGAAAGCGGCTC ((((((....))).))) are -86.1 kJ/mol and 67.8 °C.
Take GAGCGCGAAAGCGTCCTC ((((((....)))..))): the folding enthalpy in data set [1] is -42 kJ/mol. The Tm in data set [2] turned out to be 42.2 °C.
The corresponding values for GAGCGCGAAAGCGTTCTC ((((((....)))..))) are -75.9 kJ/mol and 66.8 °C.
Consider GAGCGCGGAAACGCACTC (((.(((....))).))), for which the folding enthalpy in data set [1] is -101 kJ/mol. In addition, the Tm in data set [2] was 59 °C.
The corresponding values for GAGCGCGGAAACGTGCTC ((((.((....)).)))) are -135 kJ/mol and 65.6 °C.
With GAGCGGCGAAAGCCTCTC (((.(((....))).))), the folding enthalpy in data set [1] is -85.6 kJ/mol. Also, in data set [2], the Tm came out at 51.7 °C.
The corresponding values for GAGCGGGGAAACTCGCTC (((((.(....).))))) are -160 kJ/mol and 60.4 °C.
The corresponding values for GAGCTACGAAAGTAACTC (((.(((....))).))) are -107 kJ/mol and 42.3 °C.
The corresponding values for GAGCTAGGAAACCAGCTC (((((.(....).))))) are -164 kJ/mol and 46.3 °C.
